According to ChEMBL document CHEMBL3046488, “Synthesis of 3-(4-Bromobenzyl)-5-(aryl methylene)-5H-furan-2-ones and their activity as inhibitors of the photosynthetic electron transport chain” (2007):
Activity calls are given as the source filed them. The rule behind the calls is not given here.

Key:
Spinacia oleracea [1] = assay: (§1) In vitro inhibition of basal rate of photosynthetic electron transport (Hill reaction) in active intact chloroplast thylakoid membrane of Spinacia oleracea (spinach) leaves assessed as light-driven ferricyanide reduction at 10 uM measured at 24 degC at 30 secs intervals for 10 min (reference value: 100 +/-3.1%); design: scale not given: the % may be the effect or the level left
Spinacia oleracea [2] = assay: as §1, with “at 5” for “at 10”; design: scale not given: the % may be the effect or the level left
[3] = test system: Auxenochlorella protothecoides; assay: In vivo inhibition of photosynthetic activity in intact Auxenochlorella protothecoides ATCC 30411 cells assessed as light-driven oxygen evolution rate at 100 uM measured at 24 degC every 15 sec upto 8 min by polarographic analysis in presence of 0.001% Triton X-100 (reference value: 100 +/-5.1%); type: functional; design: scale not given: the % may be the effect or the level left
[4] = test system: Auxenochlorella protothecoides; assay: In vivo inhibition of photosynthetic activity in intact Auxenochlorella protothecoides ATCC 30411 cells assessed as light-driven oxygen evolution rate at 10 uM measured at 24 degC every 15 sec upto 8 min by polarographic analysis in presence of 0.001% Triton X-100 (reference value: 100 +/-5.1%); type: functional; design: scale not given: the % may be the effect or the level left
[5] = test system: Auxenochlorella protothecoides; assay: In vivo inhibition of photosynthetic activity in intact Auxenochlorella protothecoides ATCC 30411 cells assessed as light-driven oxygen evolution rate at 100 uM measured at 24 degC every 15 sec upto 8 min by polarographic analysis in absence of detergent (reference value: 100 +/-5.9%); type: functional; design: scale not given: the % may be the effect or the level left
[6] = test system: Auxenochlorella protothecoides; assay: In vivo inhibition of photosynthetic activity in intact Auxenochlorella protothecoides ATCC 30411 cells assessed as light-driven oxygen evolution rate at 10 uM measured at 24 degC every 15 sec upto 8 min by polarographic analysis in absence of detergent (reference value: 100 +/-5.9%); type: functional; design: scale not given: the % may be the effect or the level left
Spinacia oleracea [7] = assay: In vitro inhibition of basal rate of photosynthetic electron transport (Hill reaction) in active intact chloroplast thylakoid membrane of Spinacia oleracea (spinach) leaves assessed as inhibition of light-driven ferricyanide reduction at 10 uM measured at 24 degC at 30 secs intervals for 10 min in presence of 0.25 to 1 mM uncoupler, NH4Cl
Outline: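 A fixed compound concentration was tested in the spinach thylakoid ferricyanide-reduction assay at increasing NH4Cl (uncoupler) levels. Activity is expressed as % of untreated samples containing the same amount of uncoupler, mean ± SE over at least six replications from two independent experiments.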

Spinacia oleracea [8] = assay: In vitro inhibition of uncoupled electron transport in active intact chloroplast thylakoid membrane of Spinacia oleracea (spinach) leaves assessed as light-driven ferricyanide reduction at 10 uM measured at 24 degC at 30 secs intervals for 10 min (reference value: 100 +/-4.1%); design: scale not given: the % may be the effect or the level left
Spinacia oleracea [9] = assay: In vitro inhibition of phosphorylating electron transport in active intact chloroplast thylakoid membrane of Spinacia oleracea (spinach) leaves assessed as light-driven ferricyanide reduction at 10 uM measured at 24 degC at 30 secs intervals for 10 min (reference value: 100 +/-3.8%); design: scale not given: the % may be the effect or the level left
Spinacia oleracea [10] = assay: In vitro inhibition of basal rate of photosynthetic electron transport (Hill reaction) in active intact chloroplast thylakoid membrane of Spinacia oleracea (spinach) leaves assessed as inhibition of light-driven ferricyanide reduction at >10 uM measured at 24 degC at 30 secs intervals for 10 min

SMILES	Activity (Spinacia oleracea [1])	Activity (Spinacia oleracea [2])	other results
O=C1OC(=Cc2ccc(F)cc2)C=C1Cc1ccc(Br)cc1	68.5%	74%	
CN(C)c1ccc(C=C2C=C(Cc3ccc(Br)cc3)C(=O)O2)c(Cl)c1	91%	94.7%	
CN(C)C(=O)Nc1ccc(Cl)c(Cl)c1 [DCMU]	4.9%	6.8%	Activity [3]: 20.7%; Activity [4]: 32.2%; Activity [5]: 38.5%; Activity [6]: 49.9%
COc1ccc(OC)c(/C=C2\C=C(Cc3ccc(Br)cc3)C(=O)O2)c1	71%	94.1%	
O=C1OC(=Cc2ccccc2)C=C1Cc1ccc(Br)cc1	42.9%	54.1%	Activity [3]: 74.2%; Activity [5]: 82.6%; inhibition (Spinacia oleracea [7]): inactive; Activity (Spinacia oleracea [8]): 95.6%; Activity (Spinacia oleracea [9]): 47.9%; inhibition (Spinacia oleracea [10]): inactive
O=C1OC(=Cc2ccc(C(F)(F)F)cc2)C=C1Cc1ccc(Br)cc1	48.8%	71.7%	Activity [3]: 89.5%; Activity [5]: 94.5%; Activity (Spinacia oleracea [8]): 79.8%; Activity (Spinacia oleracea [9]): 52.1%; inhibition (Spinacia oleracea [10]): inactive
N#Cc1ccc(C=C2C=C(Cc3ccc(Br)cc3)C(=O)O2)cc1	101%	100%	
COc1cc(OC)c(/C=C2\C=C(Cc3ccc(Br)cc3)C(=O)O2)c(OC)c1	79.9%	84.2%	
O=C1OC(=Cc2ccc(Cl)cc2)C=C1Cc1ccc(Br)cc1	89.4%	94.1%	
Cc1cccc(/C=C2\C=C(Cc3ccc(Br)cc3)C(=O)O2)c1	69.7%	72.8%	
O=C1OC(=Cc2cccc([N+](=O)[O-])c2)C=C1Cc1ccc(Br)cc1	66.9%	72.6%	
O=C1O/C(=C\c2ccc3c(c2)OCO3)C=C1Cc1ccc(Br)cc1	91%	91.1%	
O=C1OC(=Cc2ccc(Br)cc2)C=C1Cc1ccc(Br)cc1	92%	95.4%	
